Experimental data as given in the RNAGym collection of RNA variant scans (doi:10.1002/anie.201605470).

B1: Osa-1-4 twister ribozyme (parent)
chain: CCGCCUAACACUGCCAAUGCCGGUCCCAAGCCCGGAUAAAAGUGGAGGGGGCGG

Variants of: B1
Test: self-cleavage, relative activity (ratio to wild type); higher = more cleavage; co-transcriptional
Method in brief: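 A DNA template for a 54-nucleotide Oryza sativa twister ribozyme was synthesised with 97 % wild-type base and 1 % of each other base at the 48 positions downstream of the cleavage site. It was transcribed in vitro for 2 h at 37 °C, allowing co-transcriptional self-cleavage, then reverse-transcribed with a template-switching oligonucleotide, PCR-amplified and deep-sequenced. Cleavage status was scored from reads with or without upstream sequence. Relative activity is fraction cleaved normalised to wild type.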

Variant | self-cleavage
G51A G53U | 0.17
G51A G53C | 0.06
C52U G35C | 0.63
C52U G35A | 0.96
C52U G35U | 0.99
C52U U43A | 1
C52U U43C | 0.62
C52U U43G | 0.88
G53A U24C | 0.08
G53A U24A | 0.09
G53A U24G | 0.03
G50U U43G | 0.71
G50U U43C | 0.68
G50U U43A | 0.92
G53A | 0.93
C52G G47C | 0.11
C52G G47U | 0.29
C52G G47A | 0.28
G50U U12C | 0.62
G50U U12G | 0.47
G50U U12A | 0.82
C52U G51U | 0.54
C52U G51C | 0.13
C52U G51A | 0.88

Variant | self-cleavage
G51U U18C | 0.29
G51U U18G | 0.35
G51U U18A | 0.31
C52U G48C | 0.11
C52U G48U | 0.11
C52U G48A | 0.15
C52A G44A | 0.98
C52A G44C | 0.96
C52A G44U | 0.93
G53A U18G | 0.65
G53A U18A | 0.8
G53A U18C | 0.83
C52G G51U | 0.48
C52G G51C | 0.41
C52G G51A | 0.84
C52A G47C | 0.1
C52A G47A | 0.22
C52A G47U | 0.21
G50C U43A | 0.75
G50C U43G | 0.36
G50C U43C | 0.45
G51U G54A | 0.25
G51U G54C | 0.51
G51U G54U | 0.4

Variant | self-cleavage
C52A U12G | 0.18
C52A U12C | 0.48
C52A U12A | 0.71
C52A G34C | 0.21
C52A G34A | 0.65
C52A G34U | 0.39
G51A | 0.77
G51C | 0.17
G51U | 0.44
C52G U37A | 0.81
C52G U37G | 1.02
C52G U37C | 1.05
C52U G50U | 0.98
C52U G50C | 0.57
C52U G50A | 0.97
C52A U18A | 0.93
C52A U18C | 0.93
C52A U18G | 0.82
G51C U24C | 0.04
G51C U24A | 0.04
G51C U24G | 0.02
G50C G54U | 0.32
C52U G44C | 1.05
C52U G44A | 1

Variant | self-cleavage
C52U G44U | 1.02
C52U G54A | 0.98
C52U G54C | 0.94
C52U G54U | 1.03
C52U G53U | 0.9
C52U G53C | 0.17
C52U G53A | 1
C52U G34C | 0.65
C52U G34A | 0.93
C52U G34U | 0.85
C52U U18G | 0.86
C52U U18C | 1
C52U U18A | 0.97
C52U G47A | 0.45
C52U G47U | 0.4
C52U G47C | 0.12
C52A U37C | 1.02
C52A U37G | 1.06
C52A U37A | 0.9
G51C G54C | 0.34
G51C G54A | 0.09
G51C G54U | 0.12
C52U C9G | 0.95
C52U C9A | 0.62

Variant | self-cleavage
C52U C9U | 0.87
G50U U24A | 0.13
G50U U24G | 0.02
G50U U24C | 0.28
G51C U43C | 0.06
G51C U43A | 0.06
G51C U43G | 0.06
C52G U18A | 0.91
C52G U18C | 0.93
C52G U18G | 0.86
C52A G22U | 0.17
C52A G22C | 0.07
C52A G22A | 0.71
G53A U43A | 0.64
G51U U24C | 0.05
G51U U24A | 0.05
G51U U24G | 0.02
C52G C9G | 0.86
C52G C9U | 0.85
C52G C9A | 0.57
G51A U18C | 0.46
G51A U18G | 0.64
G51A U18A | 0.62
C52A G13U | 0.03

Variant | self-cleavage
C52A G13A | 0.08
C52A G13C | 0.04
G53A U37G | 0.97
G53A U37A | 0.57
G53A U37C | 0.97
C52G | 1.01
C52U | 1.03
C52A | 1.02
C52G G35C | 0.36
C52G G35A | 0.84
C52G G35U | 0.91
C52G G50U | 0.24
C52G G50A | 0.85
C52G G50C | 0.09
C52G U12C | 0.58
C52G U12A | 0.85
C52G U12G | 0.32
C52U G23C | 0.06
C52U G23U | 0.25
C52U G23A | 0.68
C52U G22U | 0.88
C52U G22C | 0.17
C52U G22A | 0.91
G51C U18A | 0.12

Variant | self-cleavage
G51C U18G | 0.13
G51C U18C | 0.13
C52A G23A | 0.17
C52A G23C | 0.06
C52A G23U | 0.09
C52G G44U | 0.9
C52G G44C | 0.9
C52G G44A | 0.98
C52A G42A | 0.68
C52A G42C | 0.16
C52A G42U | 0.11
C52A G19A | 0.42
C52A G19U | 0.2
C52A G19C | 0.08
G51A U37A | 0.39
G51A U37G | 0.78
G51A U37C | 0.82
C52G G30C | 0.07
C52G G30A | 0.06
C52G G30U | 0.05
C52A G53C | 0.5
C52A G53A | 0.92
C52A G53U | 0.8
